Most compounds without a hit are left out; they make up all but 4.8% or so of the library.
RORA act – activators of orphan receptor RORA, primary screen, cell-based, luminescence; CHO-K1 Gal4-RORA LBD luciferase reporter; percent increase over mock-subtracted basal signal; activation, % at 10 µM; 65,000 tested, 1.5% active; AID 560, 2006;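 active = activation above the mean of all tested compounds plus 3 SD, cut at about 49% in these data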
Target sequence (P35398 whole entry, looked up, the tested form may be a part): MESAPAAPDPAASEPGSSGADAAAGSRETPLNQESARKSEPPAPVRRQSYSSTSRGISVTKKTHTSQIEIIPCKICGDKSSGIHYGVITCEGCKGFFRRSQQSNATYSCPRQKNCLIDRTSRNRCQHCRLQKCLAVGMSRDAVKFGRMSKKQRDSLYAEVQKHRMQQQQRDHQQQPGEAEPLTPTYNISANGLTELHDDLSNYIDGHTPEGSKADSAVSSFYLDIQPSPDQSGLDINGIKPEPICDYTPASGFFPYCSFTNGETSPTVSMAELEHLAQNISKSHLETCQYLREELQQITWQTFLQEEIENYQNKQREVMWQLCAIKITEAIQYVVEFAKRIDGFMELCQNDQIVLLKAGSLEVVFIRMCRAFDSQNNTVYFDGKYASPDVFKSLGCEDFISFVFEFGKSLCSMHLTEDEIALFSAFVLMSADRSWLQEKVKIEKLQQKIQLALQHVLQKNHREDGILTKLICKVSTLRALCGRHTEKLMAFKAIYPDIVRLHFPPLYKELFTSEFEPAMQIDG
ERb coact inh – inhibitors of ERβ-SRC1 coactivator interaction, primary screen, biochemical, TR-FRET, ERβ LBD, SRC-1 peptide. Estrogen receptor beta (Homo sapiens), Q92731. TR-FRET ER-beta LBD / SRC1-Cy5 peptide binding; receptor agonist-loaded with 1 µM estradiol. inhibition, % at 25.6 µM. 86,000 tested, 1.3% active;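 active = compounds whose percent inhibition of the receptor-coactivator binding signal exceeds about 50% in the single-dose screen, limit read from the data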
SF-1 act – activators of human SF-1, primary screen, cell-based, CHO-K1, Gal4-SF-1 LBD, luciferase luminescence; 65,000 tested, 1.9% active; Steroidogenic factor 1 (Homo sapiens), Q13285; CHO-K1 Gal4-SF-1 LBD luciferase reporter; % increase over DMSO SF-1-specific signal; activation, % at 10 µM;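 active = activation above the mean activation of all tested compounds plus 3 SD, cut at about 50% in these data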
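Test system: CHO-K1 cells co-transfected with Gal4 DBD–human SF-1 LBD, 5xGal4 luciferase reporter. Quantity: 4,000 cells per well. Compound: 10 µM only. Incubation: compound added 1 h post-seeding, 20 h exposure at 37 °C, 5% CO2. Detection: SteadyLite luciferase luminescence. Replication: one test per compound.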
ERa SRC1 pot – enhancers of ERα–SRC-1 coactivator binding, primary screen, biochemical, TR-FRET, ERα LBD, low estradiol; Estrogen receptor (Homo sapiens), P03372; 86,000 tested, 1.3% active; coactivator binding (% of control), % at 25.6 µM; AID 639, 2007; TR-FRET ERalpha-LBD/SRC-Cy5 coactivator binding, 2 h; 100 = basal binding, no effect; in the data active = activity above about 200%;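 also: binding measured in presence of low estradiol as agonist stimulus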
PTK2B oligo ant – antagonists of Pyk2 self-association, primary screen, Q293 cells, FERM NanoBiT luminescence, HTS; AID 1347419, 2020; Protein-tyrosine kinase 2-beta (Homo sapiens), Q14289; 99,000 tested, 0.83% active; z-score (the deposit names both 25 µM and 10 µM); stronger effect = lower value;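 active = Z-score of -3 or lower, scaled per plate to the spread of control and sample wells; inactive = z-score above -3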;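 also: negative z-score means lost luminescence so less FERM oligomerization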
ERa SRC1 inh – ERα–SRC-1 coactivator interaction inhibitors, primary screen, biochemical, TR-FRET, ERα LBD, estradiol-bound; TR-FRET ER-alpha LBD / SRC-1 peptide; inhibition, % at 25.6 µM; 86,000 tested, 1.7% active; Estrogen receptor (Homo sapiens), P03372; in the data active = inhibition above about 50%
Hits are given with their value; [ ] = dose if it differs, or a comment.

Results for O=C(Nc1nnc(C2CCCO2)s1)c1cccs1 (configuration not stated) ?
RORA act: inactive; ERb coact inh: inactive; SF-1 act: inactive; ERa SRC1 pot: inactive; PTK2B oligo ant: inactive; ERa SRC1 inh: inactive

How did O=C(CSc1nn(-c2ccc(F)cc2)c(=S)s1)NC(=O)NCc1ccco1 do in these assays?
RORA act: inactive; ERb coact inh: inactive; SF-1 act: inactive; ERa SRC1 pot: inactive; PTK2B oligo ant: inactive; ERa SRC1 inh: 67.0[fluorescence artefact?]

How did O=C(Nc1ccc2nn(-c3ccccc3)nc2c1)c1ccc(Br)o1 do in these assays?
RORA act: inactive; ERb coact inh: inactive; SF-1 act: inactive; ERa SRC1 pot: 207; PTK2B oligo ant: inactive; ERa SRC1 inh: 56

What do the screens show for `COc1cc(OC)cc(-c2nc(-c3ccccc3OC)no2)c1`?
RORA act: inactive; ERb coact inh: inactive; SF-1 act: inactive; ERa SRC1 pot: 488[fluorescence artefact?]; PTK2B oligo ant: inactive; ERa SRC1 inh: inactive

How did CC(C)(C)n1nnnc1C(c1cccnc1)N(Cc1ccccc1)Cc1cccs1 (configuration not stated) do in these assays?
ERb coact inh: inactive; ERa SRC1 pot: inactive; PTK2B oligo ant: -3.6; ERa SRC1 inh: inactive

What do the screens show for `CCOc1ccc(-n2nc3ccc(NC(=O)c4ccc5c(c4)OCCO5)cc3n2)cc1`?
ERb coact inh: inactive; ERa SRC1 pot: inactive; PTK2B oligo ant: inactive; ERa SRC1 inh: inactive

Results for Cc1ccc(-c2csc(NC(=O)c3cccc(S(=O)(=O)N4CCN(C)CC4)c3)n2)cc1 ?
RORA act: inactive; ERb coact inh: inactive; SF-1 act: inactive; ERa SRC1 pot: inactive; PTK2B oligo ant: inactive; ERa SRC1 inh: inactive

What do the screens show for `Cn1nc(CC(=O)Nc2ccc(N3CCN(C(=O)OC(C)(C)C)CC3)cc2)c2ccccc2c1=O`?
RORA act: inactive; ERb coact inh: inactive; SF-1 act: inactive; ERa SRC1 pot: inactive; PTK2B oligo ant: inactive; ERa SRC1 inh: 72[fluorescence artefact?]

How did CN(C)S(=O)(=O)c1ccc(C(=O)OCC(=O)NC(=O)NCc2ccccc2)cc1 do in these assays?
RORA act: inactive; ERb coact inh: inactive; SF-1 act: inactive; ERa SRC1 pot: inactive; PTK2B oligo ant: inactive; ERa SRC1 inh: inactive

How did Cc1cc2cc(C)c3nnc(SCC(=O)NCc4ccco4)n3c2cc1C do in these assays?
RORA act: inactive; ERb coact inh: inactive; SF-1 act: inactive; ERa SRC1 pot: inactive; PTK2B oligo ant: inactive; ERa SRC1 inh: inactive

Results for Cc1ccc(N=Cc2nc(-c3ccco3)oc2O)cc1 ?
RORA act: inactive; ERb coact inh: inactive; SF-1 act: 104; ERa SRC1 pot: inactive; PTK2B oligo ant: inactive; ERa SRC1 inh: inactive

What do the screens show for `O=C(Nc1ccncc1)Nc1ccccn1`?
RORA act: inactive; ERb coact inh: inactive; SF-1 act: inactive; ERa SRC1 pot: inactive; PTK2B oligo ant: inactive; ERa SRC1 inh: inactive

What do the screens show for `CC(C)(C)OC(=O)N1CCN(c2ccc(NC(=O)Cn3nnc(-c4ccccc4)n3)cc2)CC1`?
RORA act: inactive; ERb coact inh: 50; SF-1 act: inactive; ERa SRC1 pot: inactive; PTK2B oligo ant: inactive; ERa SRC1 inh: inactive

Results for CCOC(=O)CCC(=O)N1CCNC(=O)C1 ?
ERb coact inh: inactive; ERa SRC1 pot: inactive; ERa SRC1 inh: inactive

How did Cc1ccc(C(c2nnnn2CC2CCCO2)N2CCN(c3cccc(C)c3C)CC2)cc1 (configuration not stated) do in these assays?
RORA act: inactive; ERb coact inh: inactive; SF-1 act: inactive; ERa SRC1 pot: inactive; PTK2B oligo ant: -3.44; ERa SRC1 inh: inactive

How did C=CCn1c(N)cc(=O)nc1SC(C)C(=O)Nc1cccc2ccccc12 (configuration not stated) do in these assays?
ERb coact inh: inactive; ERa SRC1 pot: inactive; PTK2B oligo ant: inactive; ERa SRC1 inh: inactive

How did Cc1ccc(C(=O)COC(=O)c2ccccc2N2C(=O)C3C4CCC(C4)C3C2=O)cc1C (configuration not stated) do in these assays?
PTK2B oligo ant: inactive

How did CC1(C)NC(=O)N(CCCOc2ccc(Br)cc2Cl)C1=O do in these assays?
RORA act: inactive; ERb coact inh: inactive; SF-1 act: 65; ERa SRC1 pot: inactive; PTK2B oligo ant: inactive; ERa SRC1 inh: inactive

Results for Cc1ccc(-n2nc3ccc(NC(=O)c4ccc5c(c4)OCO5)cc3n2)cc1 ?
ERb coact inh: 66[fluorescence artefact?]; ERa SRC1 pot: inactive; PTK2B oligo ant: inactive; ERa SRC1 inh: 88[fluorescence artefact?]

What do the screens show for `Cc1ccccc1Cn1ccc(NC(=O)c2onc(C)c2Cl)n1`?
RORA act: 87; ERb coact inh: inactive; SF-1 act: inactive; ERa SRC1 pot: inactive; ERa SRC1 inh: inactive

What do the screens show for `Cc1nc(NC(=O)c2ccccc2)sc1-c1csc(NCc2ccccc2)n1`?
ERb coact inh: inactive; ERa SRC1 pot: inactive; PTK2B oligo ant: inactive; ERa SRC1 inh: inactive

What do the screens show for `Cc1cc(C)c2c(n1)nn1c(N3CCN(c4ccccc4C)CC3)cc(C)nc21`?
RORA act: inactive; ERb coact inh: inactive; SF-1 act: inactive; ERa SRC1 pot: 402[fluorescence artefact?]; PTK2B oligo ant: inactive; ERa SRC1 inh: inactive

Results for COc1ccccc1-n1cnc2cc(NS(=O)(=O)c3ccc(Br)cc3)ccc21 ?
ERb coact inh: inactive; ERa SRC1 pot: inactive; PTK2B oligo ant: -3.3; ERa SRC1 inh: inactive

Results for Cc1ccc2c(c1)[nH]c1c(=O)n(CCN3CCNCC3)cnc12 ?
RORA act: inactive; ERb coact inh: inactive; SF-1 act: inactive; ERa SRC1 pot: inactive; PTK2B oligo ant: inactive; ERa SRC1 inh: inactive

Results for O=C(CC1(O)C(=O)Nc2ccc(Br)cc21)c1ccc2c(c1)OCO2 (configuration not stated) ?
RORA act: inactive; ERb coact inh: inactive; SF-1 act: inactive; ERa SRC1 pot: inactive; PTK2B oligo ant: inactive; ERa SRC1 inh: inactive

What do the screens show for `COC(=O)c1cc2c(s1)-c1ccccc1OC2`?
RORA act: inactive; ERb coact inh: inactive; SF-1 act: inactive; ERa SRC1 pot: inactive; ERa SRC1 inh: inactive

Results for CNC(=O)CC(C(=O)O)c1ccc(OCC(C)C)cc1 (configuration not stated) ?
RORA act: inactive; ERb coact inh: inactive; SF-1 act: inactive; ERa SRC1 pot: inactive; PTK2B oligo ant: inactive; ERa SRC1 inh: inactive

Results for Cc1ccc(S(=O)(=O)N2CCCN(S(=O)(=O)C3CCS(=O)(=O)C3)CC2)cc1 (configuration not stated) ?
RORA act: inactive; ERb coact inh: inactive; SF-1 act: inactive; ERa SRC1 pot: inactive; PTK2B oligo ant: inactive; ERa SRC1 inh: inactive

How did COc1ccc(N2C(=O)C3CCCN3C2c2ccccc2)cc1 (configuration not stated) do in these assays?
RORA act: inactive; ERb coact inh: inactive; SF-1 act: inactive; ERa SRC1 pot: inactive; ERa SRC1 inh: inactive

What do the screens show for `Cc1c(C(=O)NCc2cccnc2)sc2nc(-c3ccc(F)cc3)cn12`?
RORA act: inactive; ERb coact inh: inactive; SF-1 act: inactive; ERa SRC1 pot: inactive; ERa SRC1 inh: inactive

Results for CC(=O)c1cc(C#N)c(SCCC(C)C)nc1C ?
RORA act: inactive; ERb coact inh: inactive; SF-1 act: inactive; ERa SRC1 pot: inactive; PTK2B oligo ant: inactive; ERa SRC1 inh: inactive

Screens as filed in PubChem BioAssay.
